# Experimental data taken from ChEMBL document CHEMBL3045357, “DNA adducts as biomarkers for oxidative and genotoxic stress from pesticides in crop plants” (J Agric Food Chem, 2008).
# Legend:
# Assay type in all cases: organism-based
# Settings in all cases: in vivo, other, 336 h
# Glycine max [1] = assay: Genotoxicity in Glycine max (soybean) exposed to compound through spray 4 times over 2 weeks assessed as relative adduct level A6 measured per 10^9 nucleotides using HX-dG internal standard using [32P]labeling based autoradiography relative to untreated control
# In short: (§1)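 Plants (2–6 weeks grown), groups of 2–4, sprayed 4 times over 2 weeks with formulations diluted per label (chlorothalonil 1:256, carbaryl 1:64 in water); controls water-sprayed. DNA from 1 g leaf via DNeasy Maxi kit. 10 µg DNA digested with micrococcal nuclease/spleen phosphodiesterase (4 h, 37 °C), NP1-enriched (45 min, 37 °C), labelled with [γ-32P]ATP/T4 kinase (45 min, 37 °C).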
# Glycine max [2] = assay: Genotoxicity in Glycine max (soybean) exposed to compound through spray 4 times over 2 weeks assessed as relative adduct level A5 measured per 10^9 nucleotides using HX-dG internal standard using [32P]labeling based autoradiography relative to untreated control; in short: as §1
# Glycine max [3] = assay: Genotoxicity in Glycine max (soybean) exposed to compound through spray 4 times over 2 weeks assessed as relative adduct level A4 measured per 10^9 nucleotides using HX-dG internal standard using [32P]labeling based autoradiography relative to untreated control; in short: as §1
# Glycine max [4] = assay: Genotoxicity in Glycine max (soybean) exposed to compound through spray 4 times over 2 weeks assessed as relative adduct level A3 measured per 10^9 nucleotides using HX-dG internal standard using [32P]labeling based autoradiography relative to untreated control; in short: as §1
# Glycine max [5] = assay: Genotoxicity in Glycine max (soybean) exposed to compound through spray 4 times over 2 weeks assessed as relative adduct level A6 measured per 10^9 nucleotides using [32P]labeling based autoradiography relative to untreated control; in short: as §1
# Glycine max [6] = assay: Genotoxicity in Glycine max (soybean) exposed to compound through spray 4 times over 2 weeks assessed as relative adduct level A5 measured per 10^9 nucleotides using [32P]labeling based autoradiography relative to untreated control; in short: as §1
# Glycine max [7] = assay: Genotoxicity in Glycine max (soybean) exposed to compound through spray 4 times over 2 weeks assessed as relative adduct level A4 measured per 10^9 nucleotides using [32P]labeling based autoradiography relative to untreated control; in short: as §1
# Glycine max [8] = assay: Genotoxicity in Glycine max (soybean) exposed to compound through spray 4 times over 2 weeks assessed as relative adduct level A3 measured per 10^9 nucleotides using [32P]labeling based autoradiography relative to untreated control; in short: as §1
# Glycine max [9] = assay: Genotoxicity in Glycine max (soybean) exposed to compound through spray 4 times over 2 weeks assessed as relative adduct level A2 measured per 10^9 nucleotides using [32P]labeling based autoradiography relative to untreated control; in short: as §1
# Glycine max [10] = assay: Genotoxicity in Glycine max (soybean) exposed to compound through spray 4 times over 2 weeks assessed as relative adduct level A1 measured per 10^9 nucleotides using [32P]labeling based autoradiography relative to untreated control; in short: as §1
# Glycine max [11] = assay: Genotoxicity in Glycine max (soybean) exposed to compound through spray 4 times over 2 weeks assessed as HNE-dG adducts using [32P]labeling based autoradiography (reference value: 34 cpm); in short: as §1
# Glycine max [12] = assay: Genotoxicity in Glycine max (soybean) exposed to compound through spray 4 times over 2 weeks assessed as relative adduct level A2 measured per 10^9 nucleotides using HX-dG internal standard using [32P]labeling based autoradiography relative to untreated control; in short: as §1
# Glycine max [13] = assay: Genotoxicity in Glycine max (soybean) exposed to compound through spray 4 times over 2 weeks assessed as relative adduct level A1 measured per 10^9 nucleotides using HX-dG internal standard using [32P]labeling based autoradiography relative to untreated control; in short: as §1
# Glycine max [14] = assay: Genotoxicity in Glycine max (soybean) exposed to compound through spray 4 times over 2 weeks assessed as HX-dG adducts using [32P]labeling based autoradiography; in short: as §1
# Glycine max [15] = assay: Genotoxicity in Glycine max (soybean) exposed to compound through spray 4 times over 2 weeks assessed as HNE-dG adducts measured per 10^9 nucleotides using [32P]labeling based autoradiography (reference value: 2 no unit); in short: as §1
# Glycine max [16] = assay: Genotoxicity in Glycine max (soybean) exposed to compound through spray 4 times over 2 weeks assessed as HX-dG adducts measured per 10^9 nucleotides using [32P]labeling based autoradiography; in short: as §1
structure (smiles),measurement,setting,value
CCOP(=S)(OCC)Oc1cc(C)nc(C(C)C)n1 [DIMPYLATE],Activity,Glycine max [1],1396 cpm
same,Activity,Glycine max [2],341 cpm
same,Activity,Glycine max [3],927 cpm
same,Activity,Glycine max [4],1377 cpm
same,Activity,Glycine max [5],27
same,Activity,Glycine max [6],7
same,Activity,Glycine max [7],18
same,Activity,Glycine max [8],27
same,Activity,Glycine max [9],49
same,Activity,Glycine max [10],1
same,Activity,Glycine max [11],1679 cpm
same,Activity,Glycine max [12],2483 cpm
same,Activity,Glycine max [13],46 cpm
same,Activity,Glycine max [14],1823 cpm
same,Activity,Glycine max [15],33
same,Activity,Glycine max [16],47
